Molecular target: T1, Adrenergic receptor alpha-1 (Rattus norvegicus, UniProt P15823+P23944+P43140)
T1 sequence (P15823 whole entry): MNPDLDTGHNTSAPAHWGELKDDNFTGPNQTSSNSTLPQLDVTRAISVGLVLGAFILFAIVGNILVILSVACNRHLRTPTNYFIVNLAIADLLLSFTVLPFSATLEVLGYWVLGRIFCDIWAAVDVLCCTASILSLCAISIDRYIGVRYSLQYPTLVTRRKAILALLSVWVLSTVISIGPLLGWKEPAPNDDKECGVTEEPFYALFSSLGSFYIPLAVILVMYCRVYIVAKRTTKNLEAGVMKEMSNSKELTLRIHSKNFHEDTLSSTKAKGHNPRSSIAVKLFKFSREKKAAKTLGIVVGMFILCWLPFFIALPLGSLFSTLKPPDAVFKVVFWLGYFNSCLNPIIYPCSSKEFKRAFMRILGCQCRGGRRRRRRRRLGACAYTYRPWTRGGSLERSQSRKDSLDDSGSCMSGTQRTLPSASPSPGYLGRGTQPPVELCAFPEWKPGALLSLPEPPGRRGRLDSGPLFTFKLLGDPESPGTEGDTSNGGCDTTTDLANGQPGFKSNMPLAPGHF
T1 sequence (P23944 whole entry): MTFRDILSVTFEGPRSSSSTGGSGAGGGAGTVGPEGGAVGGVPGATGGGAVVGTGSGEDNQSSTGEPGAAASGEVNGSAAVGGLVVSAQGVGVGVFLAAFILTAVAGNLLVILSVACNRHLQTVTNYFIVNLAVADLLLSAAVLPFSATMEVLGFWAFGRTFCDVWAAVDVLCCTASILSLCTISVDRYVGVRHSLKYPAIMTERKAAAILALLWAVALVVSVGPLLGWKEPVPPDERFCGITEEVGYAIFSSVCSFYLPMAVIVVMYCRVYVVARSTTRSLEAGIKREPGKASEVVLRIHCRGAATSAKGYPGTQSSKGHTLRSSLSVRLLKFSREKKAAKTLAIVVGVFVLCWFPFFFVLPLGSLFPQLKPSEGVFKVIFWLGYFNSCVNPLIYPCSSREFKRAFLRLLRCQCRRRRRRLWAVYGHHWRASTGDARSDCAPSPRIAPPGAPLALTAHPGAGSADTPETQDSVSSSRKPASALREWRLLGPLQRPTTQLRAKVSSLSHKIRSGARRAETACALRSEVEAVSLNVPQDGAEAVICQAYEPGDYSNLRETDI
T1 sequence (P43140 whole entry): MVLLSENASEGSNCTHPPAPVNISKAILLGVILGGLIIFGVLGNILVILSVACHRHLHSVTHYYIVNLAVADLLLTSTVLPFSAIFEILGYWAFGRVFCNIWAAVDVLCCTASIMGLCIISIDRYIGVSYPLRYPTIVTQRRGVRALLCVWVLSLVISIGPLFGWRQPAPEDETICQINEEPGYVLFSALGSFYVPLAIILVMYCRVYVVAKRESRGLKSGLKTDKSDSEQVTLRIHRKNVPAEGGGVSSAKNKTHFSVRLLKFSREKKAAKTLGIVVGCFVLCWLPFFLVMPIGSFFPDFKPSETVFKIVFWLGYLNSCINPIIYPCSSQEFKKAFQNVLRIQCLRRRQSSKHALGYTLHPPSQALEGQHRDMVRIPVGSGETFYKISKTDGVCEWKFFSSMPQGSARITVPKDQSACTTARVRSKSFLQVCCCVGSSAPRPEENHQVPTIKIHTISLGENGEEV
Experiment: Compound was tested for its inhibitory effect on the binding profile in Alpha-1 adrenergic receptor using [3H]prazosin in rat brain.
Assay type: tissue-based
Procedure, shortened: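 Rat brain receptor binding with the stated radioligands. IC50 obtained by nonlinear regression from four to five concentrations. [3H]flupenthixol and [3H]N-propylnorapomorphine values come from four independent determinations each, and the [3H]haloperidol value from two experiments. Remaining ligands were determined once.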

IC50: 170 nM
Structure (SMILES): O=c1ccoc2cc(OCCCN3CCN(c4ccccn4)CC3)ccc12

— ChEMBL document CHEMBL1125728, “Dopamine autoreceptor agonists as potential antipsychotics. 2. (Aminoalkoxy)-4H-1-benzopyran-4-ones” (J Med Chem, 1991)
